How the values were obtained:
Type in all cases: functional
HCC 2998 = assay: Growth inhibition of human HCC2998 cells at 10 uM after 48 hrs by coulter counting; settings: HCC 2998, 48 h, read-out: GI
How it was run: (§1)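 Single-dose primary screen across the full NCI 60-cell-line panel. Stocks were made in DMSO and diluted in PBS to a final DMSO below 1%. Cultures at 6 × 10⁴ cells/ml were run in duplicate wells alongside PBS/DMSO vehicle controls at 37 °C in humidified 5% CO₂. Data were expressed as percent growth of treated cells.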

CCRF-CEM = assay: Growth inhibition of human CCRF-CEM cells at 10 uM after 48 hrs by coulter counting; settings: read-out: GI; how it was run: as §1
IGROV-1 = assay: Growth inhibition of human IGROV1 cells at 10 uM after 48 hrs by coulter counting; settings: IGROV-1, 48 h, read-out: GI; how it was run: as §1
RPMI-8226 = assay: Growth inhibition of human RPMI8226 cells at 10 uM after 48 hrs by coulter counting; settings: RPMI-8226, 48 h, read-out: GI; how it was run: as §1
U-251 = assay: Growth inhibition of human U251 cells at 10 uM after 48 hrs by coulter counting; settings: U-251, 48 h, read-out: GI
How it was run: (§2)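 Single-dose screen in the NCI 60 human tumor cell line panel (nine subpanels). Compounds dissolved in DMSO and diluted in phosphate buffered saline, keeping final DMSO below 1%. Added in duplicate wells to cells at 6 × 10⁴ cells/ml. Controls held PBS and DMSO at matching dilutions. Incubated at 37 °C, humidified, 5% CO₂. Reported as percent growth of treated cells.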

EKVX = assay: Growth inhibition of human EKVX cells at 10 uM after 48 hrs by coulter counting; settings: read-out: GI; how it was run: as §1
SK-MEL-2 = assay: Growth inhibition of human SK-MEL-2 cells at 10 uM after 48 hrs by coulter counting; settings: SK-MEL-2, 48 h, read-out: GI; how it was run: as §1
NCI-H226 = assay: Growth inhibition of human NCI-H226 cells at 10 uM after 48 hrs by coulter counting; settings: NCI-H226, 48 h, read-out: GI; how it was run: as §1
SF-539 = assay: Growth inhibition of human SF539 cells at 10 uM after 48 hrs by coulter counting; settings: SF-539, 48 h, read-out: GI; how it was run: as §1
NCI-H522 = assay: Growth inhibition of human NCI-H522 cells at 10 uM after 48 hrs by coulter counting; settings: NCI-H522, 48 h, read-out: GI; how it was run: as §1
HOP-62 = assay: Growth inhibition of human HOP62 cells at 10 uM after 48 hrs by coulter counting; settings: HOP-62, 48 h, read-out: GI; how it was run: as §1
MOLT-4 = assay: Growth inhibition of human MOLT4 cells at 10 uM after 48 hrs by coulter counting; settings: MOLT-4, 48 h, read-out: GI; how it was run: as §1
DU-145 = assay: Growth inhibition of human DU145 cells at 10 uM after 48 hrs by coulter counting; settings: DU-145, 48 h, read-out: GI; how it was run: as §1
BT-549 = assay: Growth inhibition of human BT549 cells at 10 uM after 48 hrs by coulter counting; settings: BT-549, 48 h, read-out: GI; how it was run: as §1
UACC-257 = assay: Growth inhibition of human UACC257 cells at 10 uM after 48 hrs by coulter counting; settings: UACC-257, 48 h, read-out: GI; how it was run: as §2
UO-31 = assay: Growth inhibition of human UO31 cells at 10 uM after 48 hrs by coulter counting; settings: UO-31, 48 h, read-out: GI; how it was run: as §2
M14 = assay: Growth inhibition of human M14 cells at 10 uM after 48 hrs by coulter counting; settings: M14, 48 h, read-out: GI; how it was run: as §1
MCF7 = assay: Growth inhibition of human MCF7 cells at 10 uM after 48 hrs by coulter counting; settings: MCF7, 48 h, read-out: GI; how it was run: as §1
SK-MEL-5 = assay: Growth inhibition of human SK-MEL-5 cells at 10 uM after 48 hrs by coulter counting; settings: SK-MEL-5, 48 h, read-out: GI; how it was run: as §1
KM12 = assay: Growth inhibition of human KM12 cells at 10 uM after 48 hrs by coulter counting; settings: KM12, 48 h, read-out: GI; how it was run: as §1
HL-60(TB) = assay: Growth inhibition of human HL-60(TB) cells at 10 uM after 48 hrs by coulter counting; settings: HL-60, 48 h, read-out: GI
How it was run: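 Test compound was dissolved in DMSO and diluted in phosphate-buffered saline to a final DMSO level below 1%. Dilutions were plated in duplicate with cell culture at 6 × 10⁴ cells/ml. Vehicle controls held PBS and DMSO at matching dilutions. Incubation was at 37 °C, humidified, under 5% CO₂. Data were reported as percent growth of treated cells.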

CAKI-1 = assay: Growth inhibition of human Caki1 cells at 10 uM after 48 hrs by coulter counting; settings: CAKI-1, 48 h, read-out: GI; how it was run: as §1
SNB-75 = assay: Growth inhibition of human SNB75 cells at 10 uM after 48 hrs by coulter counting; settings: SNB-75, 48 h, read-out: GI; how it was run: as §1
A549 = assay: Growth inhibition of human A549 cells at 10 uM after 48 hrs by coulter counting; settings: A549, 48 h, read-out: GI; how it was run: as §1
A498 = assay: Growth inhibition of human A498 cells at 10 uM after 48 hrs by coulter counting; settings: A498, 48 h, read-out: GI; how it was run: as §1
SF-295 = assay: Growth inhibition of human SF295 cells at 10 uM after 48 hrs by coulter counting; settings: SF-295, 48 h, read-out: GI; how it was run: as §1
NCI-H460 = assay: Growth inhibition of human NCI-H460 cells at 10 uM after 48 hrs by coulter counting; settings: NCI-H460, 48 h, read-out: GI; how it was run: as §1
NCI-H23 = assay: Growth inhibition of human NCI-H23 cells at 10 uM after 48 hrs by coulter counting; settings: NCI-H23, 48 h, read-out: GI; how it was run: as §1
NCI/ADR-RES = assay: Growth inhibition of human NCI/ADR-RES cells at 10 uM after 48 hrs by coulter counting; settings: read-out: GI; how it was run: as §1
K562 = assay: Growth inhibition of human K562 cells at 10 uM after 48 hrs by coulter counting; settings: K562, 48 h, read-out: GI; how it was run: as §1
HT-29 = assay: Growth inhibition of human HT-29 cells at 10 uM after 48 hrs by coulter counting; settings: HT-29, 48 h, read-out: GI; how it was run: as §1
LOX IMVI = assay: Growth inhibition of human LOXIMVI cells at 10 uM after 48 hrs by coulter counting; settings: read-out: GI; how it was run: as §1
SF-268 = assay: Growth inhibition of human SF268 cells at 10 uM after 48 hrs by coulter counting; settings: SF-268, 48 h, read-out: GI; how it was run: as §1
OVCAR-4 = assay: Growth inhibition of human OVCAR4 cells at 10 uM after 48 hrs by coulter counting; settings: OVCAR-4, 48 h, read-out: GI; how it was run: as §1
SK-MEL-28 = assay: Growth inhibition of human SK-MEL-28 cells at 10 uM after 48 hrs by coulter counting; settings: SK-MEL-28, 48 h, read-out: GI; how it was run: as §1
UACC-62 = assay: Growth inhibition of human UACC62 cells at 10 uM after 48 hrs by coulter counting; settings: UACC-62, 48 h, read-out: GI; how it was run: as §2
T47D = assay: Growth inhibition of human T47D cells at 10 uM after 48 hrs by coulter counting; settings: read-out: GI; how it was run: as §2
SNB-19 = assay: Growth inhibition of human SNB19 cells at 10 uM after 48 hrs by coulter counting; settings: SNB-19, 48 h, read-out: GI; how it was run: as §1
HCT-116 = assay: Growth inhibition of human HCT116 cells at 10 uM after 48 hrs by coulter counting; settings: HCT-116, 48 h, read-out: GI; how it was run: as §1
ACHN = assay: Growth inhibition of human ACHN cells at 10 uM after 48 hrs by coulter counting; settings: read-out: GI; how it was run: as §1
[1] = Growth inhibition of human NCI-322M cells at 10 uM after 48 hrs by coulter counting; settings: read-out: GI; how it was run: as §1
MDA-MB-435 = assay: Growth inhibition of human MDA-MB-435 cells at 10 uM after 48 hrs by coulter counting; settings: MDA-MB-435, 48 h, read-out: GI; how it was run: as §1

## C1=CN2C(=NC3=C(CCC/C3=C\c3cccs3)C2c2cccs2)S1 (configuration not stated)
HCC 2998
  inhibition of growth at 10 µM: > 10%
CCRF-CEM
  inhibition of growth at 10 µM: > 10%
IGROV-1
  inhibition of growth at 10 µM: > 10%
RPMI-8226
  inhibition of growth at 10 µM: > 10%
U-251
  inhibition of growth at 10 µM: > 10%
EKVX
  inhibition of growth at 10 µM: > 10%
SK-MEL-2
  inhibition of growth at 10 µM: > 10%
NCI-H226
  inhibition of growth at 10 µM: > 10%
SF-539
  inhibition of growth at 10 µM: > 10%
NCI-H522
  inhibition of growth at 10 µM: > 10%
HOP-62
  inhibition of growth at 10 µM: > 10%
MOLT-4
  inhibition of growth at 10 µM: > 10%
DU-145
  inhibition of growth at 10 µM: > 10%
BT-549
  inhibition of growth at 10 µM: > 10%
UACC-257
  inhibition of growth at 10 µM: > 10%
UO-31
  inhibition of growth at 10 µM: 28.7%
M14
  inhibition of growth at 10 µM: > 10%
MCF7
  inhibition of growth at 10 µM: > 10%
SK-MEL-5
  inhibition of growth at 10 µM: > 10%
KM12
  inhibition of growth at 10 µM: > 10%
HL-60(TB)
  inhibition of growth at 10 µM: > 10%
CAKI-1
  inhibition of growth at 10 µM: > 10%
SNB-75
  inhibition of growth at 10 µM: 10.4%
A549
  inhibition of growth at 10 µM: > 10%
A498
  inhibition of growth at 10 µM: > 10%
SF-295
  inhibition of growth at 10 µM: > 10%
NCI-H460
  inhibition of growth at 10 µM: > 10%
NCI-H23
  inhibition of growth at 10 µM: > 10%
NCI/ADR-RES
  inhibition of growth at 10 µM: > 10%
K562
  inhibition of growth at 10 µM: > 10%
HT-29
  inhibition of growth at 10 µM: > 10%
LOX IMVI
  inhibition of growth at 10 µM: 13%
SF-268
  inhibition of growth at 10 µM: > 10%
OVCAR-4
  inhibition of growth at 10 µM: > 10%
SK-MEL-28
  inhibition of growth at 10 µM: > 10%
UACC-62
  inhibition of growth at 10 µM: > 10%
T47D
  inhibition of growth at 10 µM: > 10%
SNB-19
  inhibition of growth at 10 µM: > 10%
HCT-116
  inhibition of growth at 10 µM: > 10%
ACHN
  inhibition of growth at 10 µM: > 10%
[1]
  inhibition of growth at 10 µM: > 10%
MDA-MB-435
  inhibition of growth at 10 µM: > 10%

Reference: ChEMBL document CHEMBL1926614, “Substituted thiazoles V. synthesis and antitumor activity of novel thiazolo[2,3-b]quinazoline and pyrido[4,3-d]thiazolo[3,2-a]pyrimidine analogues” (2012)
